Source: ChEMBL document CHEMBL4346670, “Discovery of Novel Janus Kinase (JAK) and Histone Deacetylase (HDAC) Dual Inhibitors for the Treatment of Hematological Malignancies” (J Med Chem, 2019)
Values belong to the compound of their own block, whether it stands above or below them. The source made the active and inactive calls. No cut-off for these calls is given here.

Tests used:
HEL [1] = test: Induction of apoptosis in HEL cells assessed as necrotic apoptotic cells at 1 uM after 24 hrs by Annexin-V/propidium iodide staining-based flow cytometric analysis (reference value: 0.011%); assay type: functional, Homo sapiens
[2] = Toxicity in BALB/c nu mouse xenografted with HEL cells assessed as injury to internal organs at 60 mg/kg/day, ip administered for 16 days and measured post-last dose in presence of ruxolitinib; assay type: organism-based; conditions: in vivo, 384 h
HEL [3] = test: Induction of apoptosis in HEL cells assessed as viable cells at 1 uM after 24 hrs by Annexin-V/propidium iodide staining-based flow cytometric analysis (reference value: 87.5%); assay type: functional, Homo sapiens
[4] = target: T1, Janus Kinase (JAK) (Homo sapiens) (UniProt P52333+P23458+O60674+P29597); test: Inhibition of JAK in human MDA-MB-231 cells assessed as downregulation of p-STAT3-Tyr705 level at 5 uM after 12 hrs by Western blot analysis
[5] = target: Tyrosine-protein kinase JAK2 (Homo sapiens, UniProt O60674); test: Inhibition of recombinant human JAK2 at 10 uM using Ulight-CAGAGAIETDKEYYTVKD as substrate measured after 60 mins by LANCE assay
MOLT-4 = test: Antiproliferative activity against human MOLT4 cells assessed as reduction in cell viability after 48 hrs by MTT assay; assay type: functional, cell-based; conditions: MOLT-4, 48 h
Procedure, shortened: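 Cells kept in RPMI1640 with 10% FBS at 37 °C, 5% CO2. Seeded and grown for 12 h, then exposed to a range of compound concentrations for 48 h. 0.5% MTT added for 4 h, formazan dissolved in DMSO, absorbance read at 570 nm.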

K562 [6] = test: Induction of apoptosis in human K562 cells assessed as late apoptotic cells at 1 uM after 24 hrs by Annexin-V/propidium iodide staining-based flow cytometric analysis (reference value: 5.87%); assay type: functional
[7] = Toxicity in BALB/c nu mouse xenografted with HEL cells assessed as change in body weight at 60 mg/kg/day, ip administered for 16 days and measured every day during compound dosing in presence of ruxolitinib; assay type: organism-based; conditions: in vivo, 384 h
[8] = Drug level in BALB/c nu mouse xenografted with HEL cells at 100 mg/kg/day, ip administered for 5 days and measured after 0.5 to 4 hrs by LC-MS/MS analysis; assay type: ADME, organism-based; conditions: in vivo
Procedure, shortened: (§1)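 HEL-xenografted male BALB/c-nu mice dosed IP at 100 mg/kg/day for 5 days. Sacrificed 0.5, 1.0 and 4.0 h after the last dose. Plasma separated and stored at -80 °C. Tumors homogenized in normal saline (5:1 v/w) and sonicated. Samples deproteinized with methanol containing internal standard, centrifuged, diluted in methanol/acetonitrile and recentrifuged.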

K562 [9] = test: Induction of apoptosis in human K562 cells assessed as necrotic apoptotic cells at 1 uM after 24 hrs by Annexin-V/propidium iodide staining-based flow cytometric analysis (reference value: 0.827%); assay type: functional
[10] = target: T1, Janus Kinase (JAK) (Homo sapiens); test: Inhibition of JAK in human MDA-MB-231 cells assessed as decrease in upregulation of p-STAT3-Tyr705 level at 5 uM after 12 hrs in presence of ruxolitinib by Western blot analysis; assay type: cell-based
Procedure, shortened: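 MDA-MB-231 cells treated with compound or DMSO for 12 h, then lysed in SDS buffer and cleared by centrifugation. Lysate resolved by SDS-PAGE and transferred to nitrocellulose. Immunoblotted for p-STAT3 (Tyr705), total STAT3, acetyl-α-tubulin and acetyl-histone H3, with GAPDH as loading control. Detection by enhanced chemiluminescence.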

HEL [11] = test: Induction of apoptosis in HEL cells assessed as late apoptotic cells at 1 uM after 24 hrs by Annexin-V/propidium iodide staining-based flow cytometric analysis (reference value: 0.023%); assay type: functional, Homo sapiens
K562 [12] = test: Induction of apoptosis in human K562 cells assessed as early apoptotic cells at 1 uM after 24 hrs by Annexin-V/propidium iodide staining-based flow cytometric analysis (reference value: 7.55%); assay type: functional
K562 [13] = test: Induction of apoptosis in human K562 cells assessed as viable cells at 1 uM after 24 hrs by Annexin-V/propidium iodide staining-based flow cytometric analysis (reference value: 85.7%); assay type: functional
HEL [14] = test: Induction of apoptosis in HEL cells assessed as early apoptotic cells at 1 uM after 24 hrs by Annexin-V/propidium iodide staining-based flow cytometric analysis (reference value: 12.5%); assay type: functional, Homo sapiens
HEL [15] = test: Antiproliferative activity against HEL cells harboring JAK2 V617F mutant assessed as reduction in cell viability after 48 hrs by MTT assay; assay type: functional, cell-based; conditions: Homo sapiens
[16] = Toxicity in BALB/c nu mouse xenografted with HEL cells assessed as change in body weight at 70 mg/kg/day, ip administered for 16 days and measured every day during compound dosing in presence of SAHA; assay type: organism-based; conditions: in vivo, 384 h
[17] = Toxicity in BALB/c nu mouse xenografted with HEL cells assessed as injury to internal organs at 70 mg/kg/day, ip administered for 16 days and measured post-last dose in presence of SAHA; assay type: organism-based; conditions: in vivo, 384 h
K562 [18] = test: Synergistic antiproliferative activity against human K562 cells assessed as reduction in cell viability after 48 hrs in presence of SAHA by MTT assay; assay type: functional, cell-based; conditions: K562, 48 h
HEL [19] = test: Synergistic antiproliferative activity against HEL cells harboring JAK2 V617F mutant assessed as reduction in cell viability after 48 hrs in presence of SAHA by MTT assay; assay type: functional, cell-based; conditions: Homo sapiens
HEL [20] = test: Synergistic antiproliferative activity against HEL cells harboring JAK2 V617F mutant assessed as combination index after 48 hrs in presence of SAHA by MTT assay; assay type: functional, Homo sapiens
K562 [21] = test: Synergistic antiproliferative activity against human K562 cells assessed as combination index after 48 hrs in presence of SAHA by MTT assay; assay type: functional
Histone deacetylase 2 = Histone deacetylase 2 (Homo sapiens, UniProt Q92769); conditions: A549, at 80 to 400 nM
[22] = target: T2, Protein deacetylase HDAC6 (Homo sapiens, UniProt Q9UBN7); test: Inhibition of recombinant human HDAC6 using p53 (379 to 382 residues) derived fluorogenic peptide RHKKAc as substrate
T2 sequence (Q9UBN7 whole entry): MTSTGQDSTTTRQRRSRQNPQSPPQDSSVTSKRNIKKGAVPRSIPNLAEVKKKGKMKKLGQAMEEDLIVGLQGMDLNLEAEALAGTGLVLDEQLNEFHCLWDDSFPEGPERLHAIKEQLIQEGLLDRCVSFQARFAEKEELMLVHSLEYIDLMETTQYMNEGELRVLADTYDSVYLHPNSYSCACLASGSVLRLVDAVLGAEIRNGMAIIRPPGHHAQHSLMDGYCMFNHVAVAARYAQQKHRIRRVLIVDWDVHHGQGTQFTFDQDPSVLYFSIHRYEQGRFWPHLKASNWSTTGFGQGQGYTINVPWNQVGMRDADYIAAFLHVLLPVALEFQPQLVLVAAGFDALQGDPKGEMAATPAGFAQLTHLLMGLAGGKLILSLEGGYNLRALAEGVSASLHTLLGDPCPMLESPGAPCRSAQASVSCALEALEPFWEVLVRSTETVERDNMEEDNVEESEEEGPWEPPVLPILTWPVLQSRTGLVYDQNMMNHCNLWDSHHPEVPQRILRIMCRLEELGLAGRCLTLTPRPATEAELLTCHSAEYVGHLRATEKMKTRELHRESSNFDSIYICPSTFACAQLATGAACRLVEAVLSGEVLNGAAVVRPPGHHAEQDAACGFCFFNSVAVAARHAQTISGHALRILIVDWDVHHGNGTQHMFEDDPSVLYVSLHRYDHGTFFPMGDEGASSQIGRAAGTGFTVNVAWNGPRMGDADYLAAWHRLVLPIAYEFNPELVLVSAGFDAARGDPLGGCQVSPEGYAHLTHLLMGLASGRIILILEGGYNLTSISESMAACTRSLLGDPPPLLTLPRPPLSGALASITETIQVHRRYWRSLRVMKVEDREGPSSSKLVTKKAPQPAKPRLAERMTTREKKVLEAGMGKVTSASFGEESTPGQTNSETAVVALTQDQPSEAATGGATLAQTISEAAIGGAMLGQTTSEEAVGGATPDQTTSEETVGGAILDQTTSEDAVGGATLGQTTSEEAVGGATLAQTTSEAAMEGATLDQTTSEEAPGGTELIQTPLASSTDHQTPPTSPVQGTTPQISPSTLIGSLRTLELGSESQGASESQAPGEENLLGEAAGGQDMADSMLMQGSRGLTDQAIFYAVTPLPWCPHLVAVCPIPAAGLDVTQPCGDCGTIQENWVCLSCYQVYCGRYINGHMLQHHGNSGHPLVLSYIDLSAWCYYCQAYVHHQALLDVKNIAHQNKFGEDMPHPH

K562 [23] = test: Antiproliferative activity against human K562 cells assessed as reduction in cell viability after 48 hrs by MTT assay; assay type: functional, cell-based; conditions: K562, 48 h
HEL [24] = test: Antitumor activity against HEL cells xenografted in BALB/c nu mouse assessed as tumor growth inhibition at 70 mg/kg/day, ip administered for 16 days and measured every 3 days during compound dosing in presence of SAHA by caliper method relative to control; assay type: functional, Homo sapiens; conditions: read-out: TGI
Procedure, shortened: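 Male BALB/c-nu mice (5-6 weeks) inoculated subcutaneously in the right flank with 1 × 10^7 HEL cells. Randomized at day 10 (6 per group). Dosed IP daily for 16 days; controls received PBS with 5% DMSO. Tumors measured by caliper every three days (V = ab²/2) and body weight monitored. TGI calculated from final tumor weights versus control.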

[25] = Drug level in tumor of BALB/c nu mouse xenografted with HEL cells at 100 mg/kg/day, ip administered for 5 days and measured 1 hr post-last dose by LC-MS/MS analysis; assay type: ADME, organism-based, Neoplasm; conditions: in vivo; procedure, shortened: as §1
HEL [26] = test: Antitumor activity against HEL cells xenografted in BALB/c nu mouse assessed as reduction in tumor volume at 100 mg/kg/day, ip administered for 16 days and measured every 3 days during compound dosing by caliper method relative to control; assay type: functional, Homo sapiens; conditions: read-out: TGI
Jurkat = test: Antiproliferative activity against human Jurkat cells assessed as reduction in cell viability after 48 hrs by MTT assay; assay type: functional, cell-based

Sequence of Histone deacetylase 2 (Q92769 whole entry, the tested form may be a part): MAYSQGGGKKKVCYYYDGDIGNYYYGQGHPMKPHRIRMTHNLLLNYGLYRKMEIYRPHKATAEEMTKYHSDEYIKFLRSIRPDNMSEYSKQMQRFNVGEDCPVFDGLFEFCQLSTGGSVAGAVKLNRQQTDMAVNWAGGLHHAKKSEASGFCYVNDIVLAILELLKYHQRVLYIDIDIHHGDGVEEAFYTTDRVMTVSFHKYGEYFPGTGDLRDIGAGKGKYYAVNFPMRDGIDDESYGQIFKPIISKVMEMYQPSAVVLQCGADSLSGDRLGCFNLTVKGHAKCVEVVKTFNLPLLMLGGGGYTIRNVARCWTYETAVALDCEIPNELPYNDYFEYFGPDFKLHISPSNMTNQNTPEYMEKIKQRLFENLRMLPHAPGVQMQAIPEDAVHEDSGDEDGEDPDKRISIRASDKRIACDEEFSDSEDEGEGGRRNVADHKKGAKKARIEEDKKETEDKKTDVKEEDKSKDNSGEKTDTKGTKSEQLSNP
Sequence of Tyrosine-protein kinase JAK2 (O60674 whole entry): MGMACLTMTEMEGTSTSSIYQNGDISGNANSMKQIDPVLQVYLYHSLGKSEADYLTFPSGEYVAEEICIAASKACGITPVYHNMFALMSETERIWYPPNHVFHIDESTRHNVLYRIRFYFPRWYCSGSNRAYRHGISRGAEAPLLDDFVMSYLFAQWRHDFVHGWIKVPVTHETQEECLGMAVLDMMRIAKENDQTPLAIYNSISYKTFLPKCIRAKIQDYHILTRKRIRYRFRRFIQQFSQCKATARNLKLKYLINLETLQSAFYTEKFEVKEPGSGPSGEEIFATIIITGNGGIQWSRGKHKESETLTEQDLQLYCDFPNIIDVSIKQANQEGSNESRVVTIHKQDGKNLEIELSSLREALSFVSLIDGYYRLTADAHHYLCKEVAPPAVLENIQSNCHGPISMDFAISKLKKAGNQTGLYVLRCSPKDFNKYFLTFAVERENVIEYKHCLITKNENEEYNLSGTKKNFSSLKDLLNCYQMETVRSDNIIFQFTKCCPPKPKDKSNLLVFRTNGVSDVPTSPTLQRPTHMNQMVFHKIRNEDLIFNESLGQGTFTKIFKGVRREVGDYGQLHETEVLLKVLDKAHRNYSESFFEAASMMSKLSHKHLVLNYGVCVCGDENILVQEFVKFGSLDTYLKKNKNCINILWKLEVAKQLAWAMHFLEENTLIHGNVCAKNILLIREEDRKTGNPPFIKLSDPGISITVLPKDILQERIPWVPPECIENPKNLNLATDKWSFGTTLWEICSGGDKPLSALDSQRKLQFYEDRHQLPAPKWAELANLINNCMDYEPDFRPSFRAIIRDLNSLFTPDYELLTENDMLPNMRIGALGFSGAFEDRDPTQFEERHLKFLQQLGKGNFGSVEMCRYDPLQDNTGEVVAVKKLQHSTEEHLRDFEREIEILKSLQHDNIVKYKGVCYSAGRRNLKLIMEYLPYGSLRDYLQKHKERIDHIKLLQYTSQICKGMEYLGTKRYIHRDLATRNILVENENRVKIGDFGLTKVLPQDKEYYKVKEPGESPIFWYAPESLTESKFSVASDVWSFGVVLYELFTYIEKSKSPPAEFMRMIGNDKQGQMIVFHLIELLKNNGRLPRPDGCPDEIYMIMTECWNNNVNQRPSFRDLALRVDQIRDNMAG

Activity [4]: Active
inhibition [5]: inactive
IC50 (MOLT-4): 400 nM
Drug uptake [8]: Active
inhibition [10]: Active
Structure (SMILES): O=C(CCCCCCC(=O)Nc1ccccc1)NO [VORINOSTAT]
Activity (HEL [1]): 2%
Activity [2]: Non-Toxic
Activity (HEL [3]): 32.1%
Activity (K562 [6]): 17.3%
Activity [7]: Non-Toxic
Activity (K562 [9]): 0.73%
Activity (HEL [11]): 44.6%
Activity (K562 [12]): 14.5%
Activity (K562 [13]): 67.6%
Activity (HEL [14]): 21.3%

IC50 (MOLT-4): 15800 nM
IC50 (K562 [18]): 1030 nM
inhibition (Histone deacetylase 2): Active
IC50 [22]: 15 nM
IC50 (K562 [23]): 23200 nM
Drug uptake [25]: Active
IC50 (Jurkat): > 5000 nM
Structure (SMILES): N#CC[C@H](C1CCCC1)n1cc(-c2ncnc3[nH]ccc23)cn1 [RUXOLITINIB]
IC50 (HEL [15]): 18600 nM
Activity [16]: Non-Toxic
Activity (HEL [1]): 0.85%
viability at 1 µM (HEL [3]; Homo sapiens, HEL, 24 h, read-out: Activity): 79.4%
Activity [17]: Non-Toxic
IC50 (HEL [19]): 300 nM
CI (HEL [20]): 0.48
Activity (K562 [6]): 15.3%
CI (K562 [21]): 0.97
Activity (K562 [9]): 0.248%
Activity (HEL [11]): 11.7%
Activity (K562 [12]): 9.22%
viability at 1 µM (K562 [13]; Homo sapiens, K562, 24 h, read-out: Activity): 75.2%
inhibition in vivo at 70 mg/kg/day (HEL [24]): 57%
Activity (HEL [14]): 8.08%
inhibition in vivo at 100 mg/kg/day (HEL [26]): 27%
